Test results reported in PMC8210293 (Experimental and Therapeutic Medicine, 2021).

Legend:
Format in all cases: in vitro ADME
recombinant human UGT1A3 = biological target: T1, recombinant human UGT1A3 (Homo sapiens, UniProt P35503); assay: Inhibition of recombinant UGT1A3-catalyzed 4-MU glucuronidation; conditions: for Ki: UGT1A3
T1 sequence (P35503 29-534): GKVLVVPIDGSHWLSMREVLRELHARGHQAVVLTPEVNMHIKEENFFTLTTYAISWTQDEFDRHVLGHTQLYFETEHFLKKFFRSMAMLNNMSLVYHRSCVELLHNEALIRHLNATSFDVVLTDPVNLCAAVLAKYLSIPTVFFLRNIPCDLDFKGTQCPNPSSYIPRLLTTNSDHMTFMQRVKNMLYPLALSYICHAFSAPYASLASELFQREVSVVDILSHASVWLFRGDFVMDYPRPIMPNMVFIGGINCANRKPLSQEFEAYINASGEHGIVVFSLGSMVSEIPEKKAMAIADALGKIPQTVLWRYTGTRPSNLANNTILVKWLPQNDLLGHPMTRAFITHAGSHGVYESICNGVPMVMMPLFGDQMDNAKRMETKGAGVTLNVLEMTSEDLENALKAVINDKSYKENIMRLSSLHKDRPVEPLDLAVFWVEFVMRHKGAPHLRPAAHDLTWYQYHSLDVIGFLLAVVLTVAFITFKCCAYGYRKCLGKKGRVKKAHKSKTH
Procedure, shortened: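 Insect-cell-expressed recombinant human UGT1A3 (0.05 mg/ml), 1,200 µM 4-MU, 5 mM UDPGA, 5 mM MgCl2, 50 mM Tris-HCl pH 7.4, DMSO <0.5%. Preincubated 5 min at 37 °C, UDPGA-initiated, run 120 min, quenched with cold methanol plus internal standard. 4-MU-G by LC-MS/MS MRM. Remaining activity vs blank at 50 µM. […] Ki from inhibition-model fits and Lineweaver-Burk/Dixon plots.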

recombinant human UGT1A9 = biological target: T2, recombinant human UGT1A9 (Homo sapiens, UniProt O60656); assay: Inhibition of recombinant UGT1A9-catalyzed 4-MU glucuronidation
T2 sequence (O60656 26-530): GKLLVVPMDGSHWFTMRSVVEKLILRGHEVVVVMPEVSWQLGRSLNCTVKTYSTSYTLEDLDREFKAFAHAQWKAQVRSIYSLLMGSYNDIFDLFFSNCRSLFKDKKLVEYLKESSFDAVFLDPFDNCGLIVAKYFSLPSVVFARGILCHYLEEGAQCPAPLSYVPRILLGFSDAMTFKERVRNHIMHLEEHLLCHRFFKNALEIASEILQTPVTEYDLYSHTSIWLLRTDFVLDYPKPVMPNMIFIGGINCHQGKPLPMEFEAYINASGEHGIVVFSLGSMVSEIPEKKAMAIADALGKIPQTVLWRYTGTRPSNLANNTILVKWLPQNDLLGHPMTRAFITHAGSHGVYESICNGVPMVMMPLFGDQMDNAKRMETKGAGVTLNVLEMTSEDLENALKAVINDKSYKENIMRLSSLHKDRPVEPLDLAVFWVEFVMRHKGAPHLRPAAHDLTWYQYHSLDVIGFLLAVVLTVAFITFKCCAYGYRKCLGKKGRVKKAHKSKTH
Procedure, shortened: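 UGT1A9 incubations used recombinant human enzyme from baculovirus-insect cells (0.05 mg/ml), 30 µM 4-MU, 5 mM UDPGA, 5 mM MgCl2, 50 mM Tris-HCl pH 7.4, DMSO <0.5%. Preincubated 5 min at 37 °C, UDPGA-started, run 30 min, stopped with cold methanol plus internal standard. 4-MU-G by LC-MS/MS MRM. Remaining activity vs blank at 50 µM. […] Ki and type from model fits and Lineweaver-Burk/Dixon plots.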

recombinant human UGT1A6 = biological target: T3, recombinant human UGT1A6 (Homo sapiens, UniProt P19224); assay: Inhibition of recombinant UGT1A6-catalyzed 4-MU glucuronidation; conditions: Dixon and Lineweaver-Burk plots
T3 sequence (P19224 27-532): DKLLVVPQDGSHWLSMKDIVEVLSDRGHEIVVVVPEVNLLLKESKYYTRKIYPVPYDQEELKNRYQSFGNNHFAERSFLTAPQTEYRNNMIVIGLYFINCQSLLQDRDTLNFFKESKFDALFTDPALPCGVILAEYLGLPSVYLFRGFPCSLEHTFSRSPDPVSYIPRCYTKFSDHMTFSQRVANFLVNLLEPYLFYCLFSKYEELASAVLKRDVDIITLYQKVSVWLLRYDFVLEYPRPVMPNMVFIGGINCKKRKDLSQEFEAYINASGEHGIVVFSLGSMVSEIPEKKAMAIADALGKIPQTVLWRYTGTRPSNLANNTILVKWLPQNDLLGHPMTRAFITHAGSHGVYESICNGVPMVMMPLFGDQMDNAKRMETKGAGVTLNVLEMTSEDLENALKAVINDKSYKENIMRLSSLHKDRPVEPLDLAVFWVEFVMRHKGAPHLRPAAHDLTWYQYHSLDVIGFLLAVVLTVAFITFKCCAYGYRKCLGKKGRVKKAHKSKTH

recombinant human UGT1A1 = biological target: T4, recombinant human UGT1A1 (Homo sapiens, UniProt P22309); assay: Inhibition of recombinant UGT1A1-catalyzed 4-MU glucuronidation
T4 sequence (P22309 26-533): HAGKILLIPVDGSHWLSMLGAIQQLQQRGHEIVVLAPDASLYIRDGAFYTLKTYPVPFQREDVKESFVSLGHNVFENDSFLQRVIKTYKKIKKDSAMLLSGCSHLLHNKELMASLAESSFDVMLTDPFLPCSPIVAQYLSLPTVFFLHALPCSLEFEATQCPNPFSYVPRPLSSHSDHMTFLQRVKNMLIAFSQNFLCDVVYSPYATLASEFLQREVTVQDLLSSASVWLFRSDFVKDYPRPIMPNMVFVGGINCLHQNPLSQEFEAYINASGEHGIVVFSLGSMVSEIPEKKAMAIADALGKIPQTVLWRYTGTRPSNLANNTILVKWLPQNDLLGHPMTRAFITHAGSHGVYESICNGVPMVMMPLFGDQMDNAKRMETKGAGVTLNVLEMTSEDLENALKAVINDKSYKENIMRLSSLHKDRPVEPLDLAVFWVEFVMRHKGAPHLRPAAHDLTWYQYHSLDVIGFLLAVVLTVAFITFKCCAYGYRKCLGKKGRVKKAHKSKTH
Procedure, shortened: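 Recombinant human UGT1A1 from baculovirus-infected insect cells (0.125 mg/ml), 30 µM 4-MU, 5 mM UDPGA, 5 mM MgCl2, 50 mM Tris-HCl pH 7.4, DMSO <0.5%. Preincubated 5 min at 37 °C, started with UDPGA, run 120 min, stopped with cold methanol plus internal standard. 4-MU-G measured by LC-MS/MS MRM. Remaining activity vs blank at 50 µM. […] Ki by model fitting. Type from Lineweaver-Burk/Dixon plots.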

IC50 (recombinant human UGT1A3): 10600 nM | Ki (recombinant human UGT1A3; Inhibitory potential class based on Ki): 1000 to 10000 nM | Ki (recombinant human UGT1A3; Ki, second plot of Lineweaver-Burk slopes): 1600 nM | IC50 (recombinant human UGT1A9): 2810 nM | Ki (recombinant human UGT1A9): 510 nM | Inhibition type (recombinant human UGT1A9; UGT1A9, Dixon and Lineweaver-Burk plots): competitive inhibition | Inhibition type (recombinant human UGT1A6): non-competitive inhibition | IC50 (recombinant human UGT1A1): 7470 nM | Ki (recombinant human UGT1A1; Inhibitory potential class based on Ki, UGT1A1): 1000 to 10000 nM | Inhibition type (recombinant human UGT1A1; UGT1A1, Dixon and Lineweaver-Burk plots): non-competitive inhibition
Compound: O=c1c(O)c(-c2ccc(O)c(O)c2)oc2cc(O)cc(O)c12 [Quercetin, 3,3',4',5,7-pentahydroxyflavone]
